# Laboratory results taken from ChEMBL document CHEMBL3272339, “Catechol O-methyltransferase. 7. Affinity labeling with the oxidation products of 6-aminodopamine” (J Med Chem, 1976).
# Activity calls are given as the source filed them. The calls are words filed in the database; no cut-off is given here.
# Experiments:
# [1] = target: T1, Catechol O-methyltransferase (Rattus norvegicus) (UniProt P22734); assay: Inhibition of Sprague-Dawley rat liver COMT under aerobic condition at 37 degC in presence of antioxidant sodium metabisulfite
# T1 sequence (whole entry): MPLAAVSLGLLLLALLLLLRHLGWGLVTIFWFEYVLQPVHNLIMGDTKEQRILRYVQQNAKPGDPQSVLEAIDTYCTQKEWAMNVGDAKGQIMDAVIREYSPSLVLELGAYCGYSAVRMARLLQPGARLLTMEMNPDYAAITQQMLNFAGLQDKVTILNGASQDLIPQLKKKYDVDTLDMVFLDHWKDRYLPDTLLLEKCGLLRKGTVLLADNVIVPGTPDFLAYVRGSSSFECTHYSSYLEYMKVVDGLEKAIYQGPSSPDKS
# [2] = target: T1, Catechol O-methyltransferase (Rattus norvegicus); assay: Inhibition of Sprague-Dawley rat liver COMT under aerobic condition at 37 degC in presence of catalase
# [3] = target: T1, Catechol O-methyltransferase (Rattus norvegicus); assay: Inhibition of Sprague-Dawley rat liver COMT at 16 to 64 uM preincubated > 50 mins at 37 degC
# Method in brief: (§1)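 COMT came from male Sprague–Dawley rat liver (180–200 g), purified about 50-fold through the calcium phosphate stage. Inhibitor (fresh aqueous stock under N₂) was preincubated with enzyme, MgCl₂ and phosphate buffer pH 7.60 at 37°. Timed aliquots were assayed for 5 min at 37° with ¹⁴C-SAM and 3,4-dihydroxybenzoate or DHA, stopped with HCl, and products extracted and counted. Residual activity was taken against unpreincubated controls, in duplicate.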
# [4] = target: T1, Catechol O-methyltransferase (Rattus norvegicus); assay: Inhibition of Sprague-Dawley rat liver COMT under aerobic condition at 5 mM preincubated up to 90 mins followed by enzyme addition at 37 degC measured after 20 mins
# Method in brief: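 Inhibitor at 5.0 mM in phosphate buffer pH 7.60 was air-oxidised at 37° for various times. Aliquots then went into preincubation mixtures with purified rat liver COMT (final 64 μM) for 20 min at 37°. Residual activity was measured by the radiochemical assay with ¹⁴C-SAM and catechol substrate, with methylated products extracted into toluene–isoamyl alcohol and counted.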
# [5] = target: T1, Catechol O-methyltransferase (Rattus norvegicus); assay: Inhibition of Sprague-Dawley rat liver COMT under anaerobic condition at 37 degC
# [6] = Chemical stability of the compound in seal ampules containing water under nitrogenous condition at 5 umol/ml measured up to 4 hrs; type: physicochemical; details: buffer, 5000 µM
# Method in brief: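 Stock prepared fresh for each experiment at 5 μmol/ml in water in sealed ampules under nitrogen; aliquots withdrawn as needed and checked for signs of oxidation over up to 4 hr.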
# [7] = target: T1, Catechol O-methyltransferase (Rattus norvegicus); assay: Irreversible inhibition of Sprague-Dawley rat liver COMT
# [8] = Chemical stability of the compound assessed as polymerization under aerobic condition by spectrophotometric analysis; type: physicochemical
# [9] = target: T1, Catechol O-methyltransferase (Rattus norvegicus); assay: Inhibition of Sprague-Dawley rat liver COMT assessed as residual activity under aerobic condition at 189 uM at 37 degC after 40 mins relative to control
# Method in brief: (§2)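 Partially purified rat liver COMT (male Sprague-Dawley, calcium phosphate stage, ~50-fold) preincubated at 37° with inhibitor (189 μM), MgCl2 1.38 mM, phosphate buffer pH 7.60. Additions: sodium metabisulfite 0.15 M or catalase 250 μg. Anaerobic runs in sealed ampules under nitrogen. Residual activity vs unpreincubated controls; duplicates.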
# [10] = target: T1, Catechol O-methyltransferase (Rattus norvegicus); assay: Inhibition of Sprague-Dawley rat liver COMT assessed as residual activity under anaerobic condition at 189 uM at 37 degC after 40 mins relative to control; method in brief: as §2
# [11] = target: T1, Catechol O-methyltransferase (Rattus norvegicus); assay: Inhibition of Sprague-Dawley rat liver COMT assessed as residual activity under aerobic condition at 189 uM at 37 degC after 40 mins in presence of antioxidant sodium metabisulfite relative to control; method in brief: as §2
# [12] = target: T1, Catechol O-methyltransferase (Rattus norvegicus); assay: Inhibition of Sprague-Dawley rat liver COMT assessed as residual activity under aerobic condition at 189 uM at 37 degC after 40 mins in presence of catalase relative to control; method in brief: as §2
# [13] = target: T1, Catechol O-methyltransferase (Rattus norvegicus); assay: Inhibition of Sprague-Dawley rat liver COMT using 2.5 mM DHA as substrate assessed as residual activity under aerobic condition at 189 uM at 37 degC after 40 mins relative to control
# [14] = target: T1, Catechol O-methyltransferase (Rattus norvegicus); assay: Inhibition of Sprague-Dawley rat liver COMT using 10 mM DHA as substrate assessed as residual activity under aerobic condition at 189 uM at 37 degC after 40 mins relative to control
# [15] = target: T1, Catechol O-methyltransferase (Rattus norvegicus); assay: Inhibition of Sprague-Dawley rat liver COMT using 0.76 mM SAM as substrate assessed as residual activity under aerobic condition at 189 uM at 37 degC after 40 mins relative to control
# [16] = target: T1, Catechol O-methyltransferase (Rattus norvegicus); assay: Inhibition of Sprague-Dawley rat liver COMT using 0.76 mM SAH as substrate assessed as residual activity under aerobic condition at 189 uM at 37 degC after 40 mins relative to control
# [17] = target: T1, Catechol O-methyltransferase (Rattus norvegicus); assay: Inhibition of Sprague-Dawley rat liver COMT using 2.5 mM DHA/0.4 mM SAM as substrate assessed as residual activity under aerobic condition at 189 uM at 37 degC after 40 mins relative to control
# [18] = target: T1, Catechol O-methyltransferase (Rattus norvegicus); assay: Inhibition of Sprague-Dawley rat liver COMT using 10 mM DHA/0.4 mM SAM as substrate assessed as residual activity under aerobic condition at 189 uM at 37 degC after 40 mins relative to control
# [19] = target: T1, Catechol O-methyltransferase (Rattus norvegicus); assay: Inhibition of Sprague-Dawley rat liver COMT using 10 mM DHA/0.4 mM SAH as substrate assessed as residual activity under aerobic condition at 189 uM at 37 degC after 40 mins relative to control
# [20] = target: T1, Catechol O-methyltransferase (Rattus norvegicus); assay: Inhibition of Sprague-Dawley rat liver COMT at 0.25 mM preincubated for > 50 mins at 37 degC
# [21] = target: T1, Catechol O-methyltransferase (Rattus norvegicus); assay: Inhibition of Sprague-Dawley rat liver COMT using > 0.3 mM SAM as substrate at 0.19 mM at 37 degC after 40 mins
# [22] = target: T1, Catechol O-methyltransferase (Rattus norvegicus); assay: Inhibition of Sprague-Dawley rat liver COMT using > 0.3 mM SAH as substrate at 0.19 mM at 37 degC after 40 mins
# [23] = target: T1, Catechol O-methyltransferase (Rattus norvegicus); assay: Inhibition of Sprague-Dawley rat liver COMT
# [24] = target: T1, Catechol O-methyltransferase (Rattus norvegicus); assay: Inhibition of Sprague-Dawley rat liver COMT at 0.25 to 1.25 mM preincubated for > 50 mins at 37 degC; method in brief: as §1
# [25] = Half life of the compound assessed as cyclization to 6-hydroxy-2H-indol-5(3H)-one at 37 degC; type: physicochemical
compound,measurement,setting,value
Br.C[N+](C)(C)CCc1cc(O)c(O)cc1N.[Br-],inhibition,[1],inactive
same,inhibition,[2],Active
same,inhibition,[3],inactive
same,inhibition,[4],inactive
same,inhibition,[5],inactive
same,Stability,[6],Stable
same,inhibition,[7],Active
Br.Br.CN(C)CCc1cc(O)c(O)cc1N,inhibition,[1],inactive
same,inhibition,[2],Active
same,inhibition,[5],inactive
same,Stability,[6],Stable
same,inhibition,[7],Active
C[N+](C)(C)CCC1=CC(=O)C(O)=CC1=N.[Br-],Stability,[8],Unstable
NCCc1cc(O)c(O)cc1N,Activity,[9],2%
same,Activity,[10],103%
same,Activity,[11],77%
same,Activity,[12],1%
same,Activity,[13],10%
same,Activity,[14],17%
same,Activity,[15],26%
same,Activity,[16],52%
same,Activity,[17],63%
same,Activity,[18],85%
same,Activity,[19],94%
same,inhibition,[20],Active
same,Stability,[6],Stable
same,inhibition,[21],Active
same,inhibition,[22],Active
same,inhibition,[7],Active
Br.CC(N)C(C)(C)c1cc(O)c(O)cc1N (centres undefined),inhibition,[1],inactive
same,inhibition,[5],inactive
same,Stability,[6],Stable
same,inhibition,[23],Active
Br.CN(C)CCC1=CC(=O)C(O)=CC1=N,Stability,[8],Unstable
Br.NCC1(c2cc(O)c(O)cc2N)CCCC1,inhibition,[1],inactive
same,inhibition,[5],inactive
same,inhibition,[24],Active
same,Stability,[6],Stable
N=C1C=C(O)C(=O)C=C1CCN,half-life,[25],30 s
